Published values from different studies.
Each line is one published result; the experiments were not run side by side.
Target: Mitogen-activated protein kinase kinase kinase kinase 4 (MAP4K4, Homo sapiens, UniProt O95819)

| SMILES | read-out | action | technique | tested at | endpoint | value |
| --- | --- | --- | --- | --- | --- | --- |
| Cc1nn(C)cc1-c1nc2c(N3CCN(Cc4ccc(Cl)cc4)CC3)c(Cl)cnc2[nH]1 | binding |  | competition with immobilised ligand | 1 µM | remaining binding | 88% |
| Cn1cncc1[C@](O)(COc1ccc(C#N)cc1-c1ccc(OC(F)(F)F)cc1)c1ccc(C#N)cc1 | cell-free assay |  | competition with immobilised ligand | 1 µM | remaining binding | 100% |
| Nc1ncc(-c2nc(N3CCOCC3)nc(N3CCOCC3)n2)c(C(F)F)n1 | binding |  | competition with immobilised ligand | 10 µM | remaining binding | 100% |
| Cn1cc(-c2cccc(N3CCc4c(sc5c4CC(C)(C)C5)C3=O)c2CO)cc(Nc2ccncn2)c1=O | enzyme activity | inhibitor |  | 1 µM | inhibition | 4% |
| COc1ncccc1-c1cnn2ccc(N3CCN(C(=O)OC(C)C)CC3)nc12 | binding |  | competition with immobilised ligand | 1 µM | remaining binding | 83% |
| O=c1[nH]c2ccccc2n1C1CCN(Cc2ccc(-c3[nH]c4cc5ncnc5cc4nc3-c3ccccc3)cc2)CC1 | cell-free assay |  |  | 0.5 µM | remaining signal | 99.5% |
| N#CC1(c2ccccn2)CCN(Cc2cc(C(=O)O)c(=O)n3ccccc23)CC1 | cell-free assay |  | competition with immobilised ligand | 1 µM | remaining binding | 87% |
| Cn1cc(-c2cc(F)cc(N3CCn4c(cc5c4CCCC5)C3=O)c2CO)cc(Nc2ccc(N3CCN(C4COC4)CC3)cn2)c1=O | enzyme activity | inhibitor |  | 0.1 µM | inhibition | 23% |
| CC(C)(C)c1cc(C=C(C#N)C#N)cc(Br)c1O | enzyme activity | inhibitor |  | 0.5 µM | remaining activity | 96.2% |
